Tests used:
Format in all cases: functional
Enterococcus faecium [1] = test: Antibacterial activity against quinupristin-dalfopristin resistant and ermB gene expressing Enterococcus faecium isolate CS121 containing streptogramin A resistance genes vatG and vgaD isolated from poultry stool samples
Enterococcus faecium [2] = test: Antibacterial activity against quinupristin-dalfopristin resistant and ermB gene expressing Enterococcus faecium isolate CS106 containing streptogramin A resistance genes vatG and vgaD isolated from poultry stool samples
Enterococcus faecium [3] = test: Antibacterial activity against quinupristin-dalfopristin resistant and ermB gene expressing Enterococcus faecium isolate CS103 containing streptogramin A resistance genes vatG and vgaD isolated from poultry stool samples
Enterococcus faecium [4] = test: Antibacterial activity against quinupristin-dalfopristin resistant and ermB gene expressing Enterococcus faecium isolate CS098 containing streptogramin A resistance genes vatG and vgaD isolated from poultry stool samples
Enterococcus faecium [5] = test: Antibacterial activity against quinupristin-dalfopristin resistant and ermB gene expressing Enterococcus faecium isolate AS115 containing streptogramin A resistance genes vatG and vgaD isolated from poultry stool samples
Summary of the method: (§1)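 Isolates were recovered from fecal samples (human, poultry, swine; 2000/2003) or retail meat (2003). Samples were enriched in Enterococcosel broth for 48 h at 37°C, then streaked on Enterococcosel agar containing Q-D at 2 μg/ml to select resistant E. faecium. vatG and vgaD were detected by PCR with gene-specific primers: 30 cycles, annealing at 55°C.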

Enterococcus faecium [6] = test: Antibacterial activity against quinupristin-dalfopristin resistant and ermB and vanA gene expressing Enterococcus faecium isolate C19 containing streptogramin A resistance genes vatG and vgaD isolated from poultry stool samples
Enterococcus faecium [7] = test: Antibacterial activity against quinupristin-dalfopristin resistant and ermB and vanA gene expressing Enterococcus faecium isolate A15 containing streptogramin A resistance genes vatG and vgaD isolated from poultry stool samples; summary of the method: as §1
Enterococcus faecium [8] = test: Antibacterial activity against quinupristin-dalfopristin resistant Enterococcus faecium isolate ES022 containing streptogramin A resistance genes vatG and vgaD isolated from swine stool samples
Enterococcus faecium [9] = test: Antibacterial activity against quinupristin-dalfopristin resistant and ermB gene expressing Enterococcus faecium isolate KS46 containing streptogramin A resistance genes vatG and vgaD isolated from healthy human stool samples
Enterococcus faecium [10] = test: Antibacterial activity against quinupristin-dalfopristin resistant and ermB gene expressing Enterococcus faecium isolate JS79 containing streptogramin A resistance genes vatG and vgaD isolated from healthy human stool samples
Enterococcus faecium [11] = test: Antibacterial activity against quinupristin-dalfopristin resistant and vanA gene expressing Enterococcus faecium isolate GAV04 containing streptogramin A resistance genes vatG and vgaD isolated from chicken meat samples
Enterococcus faecium [12] = test: Antibacterial activity against quinupristin-dalfopristin resistant and vanA gene expressing Enterococcus faecium isolate GAV12 containing streptogramin A resistance genes vatG and vgaD isolated from chicken meat samples; summary of the method: as §1
Enterococcus faecium [13] = test: Antibacterial activity against quinupristin-dalfopristin abd erythromycin sensitive aEnterococcus faecium U201 transconjugants receiving ermB genes and vatG gene from quinupristin-dalfopristin resistant Enterococcus faecium isolate
Summary of the method: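 Transconjugants came from broth mating: donor and recipient overnight M17 cultures were mixed 1:1 into fresh M17 broth for 6 h at 37°C. Selection was on BHI agar with erythromycin (100 μg/ml) and ampicillin (100 μg/ml) for 24 h at 37°C. The erythromycin and Q-D MICs were compared with the donor's.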

Measured: MIC

CN[C@H](CC(C)C)C(=O)N[C@H]1C(=O)N[C@@H](CC(N)=O)C(=O)N[C@H]2C(=O)N[C@H]3C(=O)N[C@H](C(=O)N[C@H](C(=O)O)c4cc(O)cc(O)c4-c4cc3ccc4O)[C@H](O)c3ccc(c(Cl)c3)Oc3cc2cc(c3O[C@@H]2O[C@H](CO)[C@@H](O)[C@H](O)[C@H]2O[C@H]2C[C@](C)(N)[C@H](O)[C@H](C)O2)Oc2ccc(cc2Cl)[C@H]1O [VANCOMYCIN]
256 µg/mL: Enterococcus faecium [6] | Enterococcus faecium [7] | Enterococcus faecium [11] | Enterococcus faecium [12]
not listed: Enterococcus faecium [13]
< 1 µg/mL: all other assays above

CC[C@H]1OC(=O)[C@H](C)[C@@H](O[C@H]2C[C@@](C)(OC)[C@@H](O)[C@H](C)O2)[C@H](C)[C@@H](O[C@@H]2O[C@H](C)C[C@H](N(C)C)[C@H]2O)[C@](C)(O)C[C@@H](C)C(=O)[C@H](C)[C@@H](O)[C@]1(C)O [ERYTHROMYCIN]
< 1 µg/mL: Enterococcus faecium [11] | Enterococcus faecium [12]
0.1 µg/mL: Enterococcus faecium [8]
256 µg/mL: all other assays above
